According to ChEMBL document CHEMBL3351368, “Biphenyl-4-carboxylic acid [2-(1H-indol-3-yl)-ethyl]-methylamide (CA224), a nonplanar analogue of fascaplysin, inhibits Cdk4 and tubulin polymerization: evaluation of in vitro and in vivo anticancer activity” (J Med Chem, 2014):
Activity calls are given as the source filed them.

Key:
NCI-H358 = test: Growth inhibition of p53 null, pRb null human NCI-H358 cells after 48 hrs by MTT assay; type: functional, cell-based; conditions: NCI-H358, 48 h
In short: (§1)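 MTT cell proliferation assay. IC50 (µM) was defined as the concentration giving 50% inhibition of cell growth.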

[1] = Growth inhibition of p53His273 mut, pRb+ human MiaPaCa cells after 48 hrs by MTT assay; type: functional; conditions: MIA PaCa-2, 48 h; in short: as §1
[2] = Growth inhibition of mouse BNL-SVA.8 cells after 48 hrs by MTT assay; type: functional; in short: as §1
CDK9/cyclin T1 = CDK9/cyclin T1 (Homo sapiens, UniProt P50750); test: Binding affinity to human CDK9/cyclinT1; type: protein-complex assay
[3] = biological target: Cyclin-dependent kinase 1/cyclin B1 (Homo sapiens, UniProt P06493); test: Binding affinity to human CDK1/cyclinB1; type: protein-complex assay
NCI-H1299 = test: Growth inhibition of p53 null, pRb+ human NCI-H1299 cells after 48 hrs by MTT assay; type: functional, cell-based; conditions: NCI-H1299, 48 h; in short: as §1
[4] = Growth inhibition of p53+, pRb+ human NCI-H460 cells after 48 hrs by MTT assay; type: functional, cell-based; conditions: NCI-H460, 48 h; in short: as §1
[5] = Displacement of ethidium bromide from closed circular plasmid DNA (unknown origin) by fluorescence quenching assay
[6] = Growth inhibition of mouse BNL-CL2 cells after 48 hrs by MTT assay; type: functional, cell-based; conditions: BNL CL.2, 48 h; in short: as §1
[7] = Growth inhibition of p53+, pRb+ human LS 174T cells after 48 hrs by MTT assay; type: functional, cell-based; conditions: LS174T; in short: as §1
A549 = test: Growth inhibition of p53+, pRb+ human A549 cells after 48 hrs by MTT assay; type: functional, cell-based; conditions: A549, 48 h; in short: as §1
[8] = biological target: Cyclin-dependent kinase 2/cyclin E1 (Homo sapiens, UniProt P24941); test: Binding affinity to human CDK2/cyclinE; type: protein-complex assay
[9] = Growth inhibition of p53 null,pRb+ human PC3 cells after 48 hrs by MTT assay; type: functional, cell-based; conditions: PC-3, 48 h; in short: as §1
CDK2/Cyclin A2 = CDK2/Cyclin A2 (Homo sapiens, UniProt P24941); test: Binding affinity to human CDK2/cyclinA using GST-pRB152 as substrate by chemiluminescence assay; type: protein-complex assay
[10] = Growth inhibition of p53 null, pRb+ human Calu1 cells after 48 hrs by MTT assay; type: functional, cell-based; conditions: Calu-1, 48 h; in short: as §1
[11] = biological target: Cyclin-dependent kinase 4/cyclin D1 (Homo sapiens, UniProt P11802); test: Binding affinity to human CDK4/cyclinD1 using GST-pRB152 as substrate by chemiluminescence assay; type: protein-complex assay
Chain of Cyclin-dependent kinase 4/cyclin D1 (P11802 whole entry): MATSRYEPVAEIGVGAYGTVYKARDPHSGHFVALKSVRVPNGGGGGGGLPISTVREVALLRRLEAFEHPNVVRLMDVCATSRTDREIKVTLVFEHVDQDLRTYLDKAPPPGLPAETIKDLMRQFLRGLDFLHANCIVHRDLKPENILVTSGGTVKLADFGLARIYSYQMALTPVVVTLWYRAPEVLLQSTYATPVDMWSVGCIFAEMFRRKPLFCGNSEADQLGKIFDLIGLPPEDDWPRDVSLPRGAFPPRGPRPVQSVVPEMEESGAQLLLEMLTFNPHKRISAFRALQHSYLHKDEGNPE
Chain of Cyclin-dependent kinase 4/cyclin D1 (P24385 whole entry, further chain): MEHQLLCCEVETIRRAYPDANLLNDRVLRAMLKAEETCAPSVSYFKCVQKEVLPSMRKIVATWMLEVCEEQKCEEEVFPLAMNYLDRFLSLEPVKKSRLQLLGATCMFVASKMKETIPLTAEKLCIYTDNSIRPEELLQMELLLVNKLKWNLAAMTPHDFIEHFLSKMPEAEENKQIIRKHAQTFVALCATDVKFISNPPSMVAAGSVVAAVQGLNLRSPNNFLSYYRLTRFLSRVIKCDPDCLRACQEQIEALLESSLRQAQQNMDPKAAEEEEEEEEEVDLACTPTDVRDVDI

Chain of CDK9/cyclin T1 (O60563 whole entry): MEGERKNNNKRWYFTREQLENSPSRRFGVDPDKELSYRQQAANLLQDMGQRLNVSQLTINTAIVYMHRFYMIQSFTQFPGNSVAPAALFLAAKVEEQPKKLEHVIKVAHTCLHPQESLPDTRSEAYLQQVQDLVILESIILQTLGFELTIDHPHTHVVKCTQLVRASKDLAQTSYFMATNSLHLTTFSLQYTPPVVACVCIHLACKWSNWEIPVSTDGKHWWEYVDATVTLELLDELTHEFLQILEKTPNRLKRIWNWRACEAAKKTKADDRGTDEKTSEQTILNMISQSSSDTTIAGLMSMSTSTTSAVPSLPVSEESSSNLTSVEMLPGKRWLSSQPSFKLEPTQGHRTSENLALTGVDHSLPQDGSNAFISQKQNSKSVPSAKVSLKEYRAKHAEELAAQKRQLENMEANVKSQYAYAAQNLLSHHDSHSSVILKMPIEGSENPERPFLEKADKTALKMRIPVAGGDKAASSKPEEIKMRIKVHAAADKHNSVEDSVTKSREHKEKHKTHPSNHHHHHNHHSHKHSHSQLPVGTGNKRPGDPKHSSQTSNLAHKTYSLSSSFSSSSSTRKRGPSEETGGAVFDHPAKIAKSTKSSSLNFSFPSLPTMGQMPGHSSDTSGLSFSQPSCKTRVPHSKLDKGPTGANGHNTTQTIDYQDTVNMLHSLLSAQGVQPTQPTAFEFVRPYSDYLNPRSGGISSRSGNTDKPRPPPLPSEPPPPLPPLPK
Chain of CDK9/cyclin T1 (P50750 whole entry): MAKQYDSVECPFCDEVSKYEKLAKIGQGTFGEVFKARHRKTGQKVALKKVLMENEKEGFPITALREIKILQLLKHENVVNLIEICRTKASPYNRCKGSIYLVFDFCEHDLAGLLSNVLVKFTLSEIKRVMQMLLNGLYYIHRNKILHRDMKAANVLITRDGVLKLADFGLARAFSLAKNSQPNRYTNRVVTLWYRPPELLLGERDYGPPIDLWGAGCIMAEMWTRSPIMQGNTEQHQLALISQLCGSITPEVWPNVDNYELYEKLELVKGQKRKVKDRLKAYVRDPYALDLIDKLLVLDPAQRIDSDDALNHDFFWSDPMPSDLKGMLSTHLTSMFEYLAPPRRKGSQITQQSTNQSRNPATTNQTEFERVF
Chain of Cyclin-dependent kinase 1/cyclin B1 (P06493 whole entry): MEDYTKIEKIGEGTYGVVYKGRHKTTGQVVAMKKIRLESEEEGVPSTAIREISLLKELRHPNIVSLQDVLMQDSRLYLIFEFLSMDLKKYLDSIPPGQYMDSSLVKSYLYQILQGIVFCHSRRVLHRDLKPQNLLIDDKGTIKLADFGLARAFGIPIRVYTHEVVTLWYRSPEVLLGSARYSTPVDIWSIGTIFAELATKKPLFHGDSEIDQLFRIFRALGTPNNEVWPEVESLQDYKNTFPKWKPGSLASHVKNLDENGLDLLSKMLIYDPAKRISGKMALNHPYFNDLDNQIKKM
Chain of Cyclin-dependent kinase 1/cyclin B1 (P14635 whole entry, further chain): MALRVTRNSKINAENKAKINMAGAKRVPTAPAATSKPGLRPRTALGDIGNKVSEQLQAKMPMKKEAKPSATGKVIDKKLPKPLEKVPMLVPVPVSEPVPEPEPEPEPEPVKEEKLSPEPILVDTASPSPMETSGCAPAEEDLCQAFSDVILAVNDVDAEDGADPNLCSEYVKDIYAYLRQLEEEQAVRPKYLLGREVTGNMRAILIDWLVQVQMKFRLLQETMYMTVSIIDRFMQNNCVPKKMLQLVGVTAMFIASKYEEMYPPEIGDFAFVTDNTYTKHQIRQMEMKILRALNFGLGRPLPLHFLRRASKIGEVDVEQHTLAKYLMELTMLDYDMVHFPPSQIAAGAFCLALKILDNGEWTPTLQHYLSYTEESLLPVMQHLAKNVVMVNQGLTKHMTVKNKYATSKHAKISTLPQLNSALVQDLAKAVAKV

Structure (SMILES)	IC50 (NCI-H358)	IC50 [1]	IC50 [2]	IC50 (CDK9/cyclin T1)	IC50 [3]	IC50 (NCI-H1299)	IC50 [4]	inhibition [5]	IC50 [6]	IC50 [7]	IC50 (A549)	IC50 [8]	IC50 [9]	IC50 (CDK2/Cyclin A2)	IC50 [5]	IC50 [10]	IC50 [11]
CN(CCc1c[nH]c2ccccc12)C(=O)c1ccc(C(C)(C)C)cc1	14 µM	10.2 µM	22 µM	> 1000 µM	> 500 µM	11.5 µM	9.8 µM	inactive	18 µM								
O=C1c2ccccc2-[n+]2ccc3c([nH]c4ccccc43)c21 [FASCAPLYSIN CHLORIDE]				> 250 µM	> 250 µM					0.88 µM	0.69 µM	> 250 µM	0.92 µM	> 250 µM	5 µM	1.3 µM	0.41 µM
CN(CCc1c[nH]c2ccccc12)C(=O)c1ccc(Cl)cc1	26 µM	31 µM	32 µM	> 1000 µM	> 500 µM	21 µM	24 µM	inactive	29 µM								
